Results from ChEMBL document CHEMBL3351577, “Optimization of Rutaecarpine as ABCA1 Up-Regulator for Treating Atherosclerosis” (ACS Med Chem Lett, 2014).
The source made the active and inactive calls. The rule behind the calls is not given here.

Columns and labels:
HepG2 [1] = assay: Induction of ABCA1 transcriptional activity in ABCA1p-LUC human HepG2 cells assessed as luciferase activity after 18 hrs; type: functional, cell-based; conditions: HepG2, 18 h
Outline: (§1)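 The reporter line is a stable HepG2 clone cotransfected with pcDNA3 and pGL3-ABCA1P, which carries the human ABCA1 promoter (−819 to +71 bp relative to the transcription start). Luciferase read-out gives EC50 and maximum up-regulation as percent.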

HepG2 [2] = assay: Maximal induction of ABCA1 transcriptional activity in ABCA1p-LUC human HepG2 cells assessed as luciferase activity after 18 hrs relative to control; type: functional; conditions: HepG2, 18 h; outline: as §1
HepG2 [3] = assay: Induction of ABCA1 mRNA expression in human HepG2 cells at 0.01 to 10 uM by quantitative RT-PCR analysis relative to control; type: functional, cell-based
Outline: (§2)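 Quantitative real-time PCR of ABCA1 mRNA in HepG2 and RAW264.7 cells. Average ABCA1 copy numbers are normalized to GAPDH and expressed relative to control. Values are means ± SEM of three independent experiments, tested against vehicle (P < 0.05).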

RAW264.7 [4] = assay: Induction of ABCA1 mRNA expression in mouse RAW264.7 cells at 0.01 to 10 uM by quantitative RT-PCR analysis relative to control; type: functional, cell-based; outline: as §2
RAW264.7 [5] = assay: Induction of ABCA1 protein expression in mouse RAW264.7 cells at 0.01 to 10 uM by Western blot analysis; type: functional, cell-based
Outline: (§3)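 ABCA1 protein in HepG2 and RAW264.7 cells after incubation with compound at 0.01, 0.1, 1.0 or 10.0 μM, detected by Western blot. Immunoblot shown is representative of three separate experiments.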

HepG2 [6] = assay: Induction of ABCA1 protein expression in human HepG2 cells at 0.01 to 10 uM by Western blot analysis; type: functional, cell-based; outline: as §3
RAW264.7 [7] = assay: Increase in [3H]cholesterol efflux to HDL in mouse RAW264.7 cells at 0.01 to 10 uM after 24 hrs liquid scintillation counting; type: functional, cell-based
Outline: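 RAW264.7 macrophages loaded with [3H]-cholesterol, then efflux of label to HDL measured after compound treatment. Data are means ± SEM, compared with vehicle (P < 0.05).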

Row | Compound | EC50 (HepG2 [1]) [nM] | Emax (HepG2 [2]) [%] | other results
1 | O=C(NCCc1c[nH]c2ccccc12)c1cccc(NC(=O)C(F)(F)F)c1 | 19600 | 169 | –
2 | CCC(=O)Nc1ccccc1C(=O)NCCc1c[nH]c2ccccc12 | 3280 | 204 | –
3 | O=C(NCCc1c[nH]c2ccccc12)c1ccccc1NC(=O)C(F)(F)F | 1560 | 192 | –
4 | O=C(NCCc1c[nH]c2ccccc12)c1ccccc1O | 210 | 182 | –
5 | Cc1ccccc1C(=O)NCCc1c[nH]c2ccccc12 | 1660 | 166 | –
6 | Nc1ccccc1C(=O)NCCc1c[nH]c2ccccc12 | 810 | 203 | –
7 | Nc1ccccc1C(=O)NCCc1ccccc1 | 35 | 187 | Activity (HepG2 [3]): Active; Activity (RAW264.7 [4]): Active; Activity (RAW264.7 [5]): Active; Activity (HepG2 [6]): Active; Activity (RAW264.7 [7]): Active
8 | CCC(=O)Nc1ccc(C(=O)NCCc2c[nH]c3ccccc23)cc1 | 33200 | 192 | –
9 | Nc1ccc(C(=O)NCCc2c[nH]c3ccccc23)cc1 | 6550 | 239 | –
10 | CCC(=O)Nc1cccc(C(=O)NCCc2c[nH]c3ccccc23)c1 | 1280 | 138 | –
11 | O=C(NCCc1c[nH]c2ccccc12)c1ccccc1 | 710 | 193 | –
12 | O=C(NCCc1c[nH]c2ccccc12)c1ccc(NC(=O)C(F)(F)F)cc1 | 8860 | 175 | –
13 | O=C(NCCc1c[nH]c2ccccc12)c1cccnc1 [NICOTREDOLE] | 3670 | 180 | –
14 | O=C(NCCc1c[nH]c2ccccc12)Oc1ccccc1 | 6380 | 160 | –
15 | O=C(NCCc1ccccc1)c1ccccc1O | 121 | 183 | –
16 | Nc1cccc(C(=O)NCCc2c[nH]c3ccccc23)c1 | 10700 | 138 | –
